Results as given in PMC5152947 (Journal of molecular structure, 2016).
“And” between values parts separate entries of the source, which are not always exact repeats. Identical values can stand only once. Like-named read-outs stand apart in the source and are kept apart here.

Key:
[1] = tested on: HCT-116 (human colon carcinoma) cells; assay: Cytotoxicity assay; assay type: cell-based; conditions: for TI (therapeutic index) = (IC50)CCD-18Co/(IC50)cancer cells, HCT-116: 72 h; for IC50: read-out: IC50 HCT-116
[2] = tested on: CCD-18Co (human colon fibroblasts); assay: Cytotoxicity assay; assay type: cell-based; conditions: read-out: IC50 CCD-18Co
[3] = tested on: supercoiled pBR322 plasmid DNA; assay: Chemical nuclease activity, agarose gel electrophoresis; assay type: biochemical; conditions: 50 and 100 μM, 1 h, 37 °C
Procedure, shortened: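 Supercoiled pBR322 (0.1 mg/mL) was incubated 1 h with complex in Tris buffer (50 mM Tris, 18 mM NaCl, pH 8.2), in the dark or under UV exposure, aerobic. Loading buffer quench, then 1% agarose gel in TBE (pH 8.2) at 70 V for 1 h. Gels stained with ethidium bromide ([…], 30 min), imaged under UV, and scored for nicked Form II.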

[4] = molecular target: human serum albumin (HSA) (Homo sapiens, UniProt P02768); assay: Fluorescence quenching titration of human serum albumin; assay type: binding; conditions: for static quenching constant KS: combined quenching analysis
[5] = tested on: Caco-2 (human epithelial colorectal adenocarcinoma) cells; assay: Cytotoxicity assay; conditions: for TI (therapeutic index) = (IC50)CCD-18Co/(IC50)cancer cells, Caco-2: 72 h; for IC50: read-out: IC50 Caco-2

Chain of human serum albumin (HSA) (P02768 25-609): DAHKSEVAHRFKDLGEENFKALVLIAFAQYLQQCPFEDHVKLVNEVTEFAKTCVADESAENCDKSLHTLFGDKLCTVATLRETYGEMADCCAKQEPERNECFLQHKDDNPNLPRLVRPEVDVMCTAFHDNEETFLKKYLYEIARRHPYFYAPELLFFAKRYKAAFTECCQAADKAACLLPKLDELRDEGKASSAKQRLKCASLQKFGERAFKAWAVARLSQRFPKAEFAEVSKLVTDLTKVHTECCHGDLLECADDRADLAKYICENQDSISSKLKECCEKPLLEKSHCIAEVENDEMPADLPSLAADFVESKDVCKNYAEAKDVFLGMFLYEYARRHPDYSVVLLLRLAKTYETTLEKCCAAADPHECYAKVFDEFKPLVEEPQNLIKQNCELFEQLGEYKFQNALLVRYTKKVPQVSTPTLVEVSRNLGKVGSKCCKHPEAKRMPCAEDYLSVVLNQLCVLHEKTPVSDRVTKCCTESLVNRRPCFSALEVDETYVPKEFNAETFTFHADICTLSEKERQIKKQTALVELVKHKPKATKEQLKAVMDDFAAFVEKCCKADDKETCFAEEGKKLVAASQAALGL

Compound	TI (therapeutic index) = (IC50)CCD-18Co/(IC50)cancer cells, HCT-116 [1]	IC50 ([1]; 24 h incubation) [µM]	IC50 ([1]; 48 h incubation) [µM]	IC50 ([1]; 72 h incubation) [µM]	IC50 ([2]; 24 h incubation, normal cells) [µM]	IC50 ([2]; 48 h incubation, normal cells) [µM]	IC50 ([2]; 72 h incubation, normal cells) [µM]	cleavage of pBR322 DNA [3]	Modified Stern-Volmer K ([4]; 298 K) [M⁻¹]	Modified Stern-Volmer f (fraction of fluorophore initially accessible) ([4]; 298 K)	Scatchard K ([4]; 298 K) [M⁻¹]	Scatchard n (number of binding sites) ([4]; 298 K)	Modified Stern-Volmer K ([4]; 303 K) [M⁻¹]	Modified Stern-Volmer f (fraction of fluorophore initially accessible) ([4]; 303 K)	Scatchard K ([4]; 303 K) [M⁻¹]	Scatchard n (number of binding sites) ([4]; 303 K)	TI (therapeutic index) = (IC50)CCD-18Co/(IC50)cancer cells, Caco-2 [5]	IC50 ([5]; 24 h incubation) [µM]	IC50 ([5]; 48 h incubation) [µM]	IC50 ([5]; 72 h incubation) [µM]	further results
Ga(EtATSC)3·0.25C2H5OH [Complex 2]	1.98	49.9 ± 2.5	43.6 ± 2.1	30.1 ± 1.1	78.6 ± 2.1	60.6 ± 2	59.5 ± 2.5	cleavage of the DNA occurred	308000	1.1	29700	1.1	169000	1.3	17600	1.1	5 and 5.14	23.1 ± 2.1	18.7 ± 1.7	11.6 ± 1.1	–
Ga(PhATSC)3·H2O [Complex 3]	1.33	79 ± 1.1	56 ± 1.7	32.1 ± 2.4	80.9 ± 2.6	59.2 ± 2.6	42.9 ± 1.3	both the Form II and Form III (linear DNA) being present	302000	0.93	26300	0.96	231000	1.1	20800	1.1	0.97	78.7 ± 5.3	58 ± 1.5	44.1 ± 3.6	static quenching constant KS ([4]; 298 K): 20400 M⁻¹; static quenching constant KS ([4]; 303 K): 33500 M⁻¹; Modified Stern-Volmer K ([4]; 308 K): 325000 M⁻¹; Modified Stern-Volmer f (fraction of fluorophore initially accessible) ([4]; 308 K): 1.0; Scatchard K ([4]; 308 K): 28800 M⁻¹; Scatchard n (number of binding sites) ([4]; 308 K): 1.1
COc1cc([C@@H]2c3cc4c(cc3[C@@H](O[C@@H]3O[C@@H]5CO[C@@H](C)O[C@H]5[C@H](O)[C@H]3O)[C@H]3COC(=O)[C@H]23)OCO4)cc(OC)c1O [Etoposide, reference compound]	3.07	–	–	–	–	–	–	–	–	–	–	–	–	–	–	–	2.71	–	–	–	IC50 ([1]; Homo sapiens, HCT-116, 24 h): 28.9 ± 2 µM; IC50 ([1]; Homo sapiens, HCT-116, 48 h): 26.9 ± 1.5 µM; IC50 ([1]; Homo sapiens, HCT-116, 72 h): 14.3 ± 1.4 µM; IC50 ([2]; Homo sapiens, CCD-18Co, 24 h): 51.2 ± 1.1 µM; IC50 ([2]; Homo sapiens, CCD-18Co, 48 h): 48.7 ± 3.1 µM; IC50 ([2]; Homo sapiens, CCD-18Co, 72 h): 43.9 ± 1.8 µM; IC50 ([5]; Homo sapiens, Caco-2, 24 h): 23 ± 0.9 µM; IC50 ([5]; Homo sapiens, Caco-2, 48 h): 18.9 ± 1.6 µM; IC50 ([5]; Homo sapiens, Caco-2, 72 h): 16.2 ± 1.7 µM
